# Assays:
# [1] = molecular target: T1, 11β-HSD2 (Homo sapiens, UniProt P80365); test: 11β-HSD2 activity in intact MCF-7 cells; format: cell-based
# T1 sequence (P80365 1-405): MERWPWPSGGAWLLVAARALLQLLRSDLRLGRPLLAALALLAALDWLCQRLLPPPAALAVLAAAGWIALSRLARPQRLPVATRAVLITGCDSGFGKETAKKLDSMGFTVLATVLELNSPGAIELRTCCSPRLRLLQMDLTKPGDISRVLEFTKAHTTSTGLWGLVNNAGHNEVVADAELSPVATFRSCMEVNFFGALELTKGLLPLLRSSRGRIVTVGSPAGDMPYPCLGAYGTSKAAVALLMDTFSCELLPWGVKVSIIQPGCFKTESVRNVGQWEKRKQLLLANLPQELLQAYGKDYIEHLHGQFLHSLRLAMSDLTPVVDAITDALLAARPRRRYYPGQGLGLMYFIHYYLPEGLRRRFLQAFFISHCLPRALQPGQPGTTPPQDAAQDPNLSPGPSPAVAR
# Method in brief: (§1)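 Cells were grown in DMEM with 10% FBS (SW-620 passages 11–15, MCF-7 passages 19–27) and seeded at 100 000 (SW-620) or 50 000 (MCF-7) per well. After 24 h, medium was replaced by steroid- and serum-free DMEM with vehicle or inhibitor plus radiolabeled cortisol (10 nCi; 50 nM final). Incubation was at 37°C for 4 h (SW-620) or 5 h (MCF-7). Conversion was read by TLC and scintillation counting.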
# [2] = molecular target: T1, 11β-HSD2; test: 11β-HSD2 activity in intact SW-620 cells; format: cell-based
# Method in brief: as §1
# [3] = first trimester exposure, 229 women, 50-800 mg daily, prospective cohort; cited from earlier work
# [4] = molecular target: T2, human 17β-HSD1 (Homo sapiens, UniProt P14061); test: 17β-HSD1 activity in lysates of transiently transfected HEK-293 cells; format: biochemical; details: HEK-293 lysates, 200 nM estrone; data not shown
# T2 sequence (P14061 1-328): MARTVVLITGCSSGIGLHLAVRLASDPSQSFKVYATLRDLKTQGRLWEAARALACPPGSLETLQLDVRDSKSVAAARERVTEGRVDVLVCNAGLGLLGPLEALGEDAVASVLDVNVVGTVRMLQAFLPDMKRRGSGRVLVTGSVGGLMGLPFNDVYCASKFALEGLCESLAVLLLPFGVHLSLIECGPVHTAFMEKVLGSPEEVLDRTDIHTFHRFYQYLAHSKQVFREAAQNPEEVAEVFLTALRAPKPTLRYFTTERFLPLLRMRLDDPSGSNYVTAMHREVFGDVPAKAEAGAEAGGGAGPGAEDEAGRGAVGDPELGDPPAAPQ
# Method in brief: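 Lysates of HEK-293 cells transiently expressing human 17β-HSD1 were incubated for 10 min at 37°C with 200 nM estrone (containing 50 nCi [2,4,6,7-3H]-estrone), 500 μM NADPH and test compound or DMSO vehicle. Steroids were separated by TLC, and substrate conversion was measured by scintillation counting. Activity was normalized to the vehicle control. Data are mean ± SD from at least three independent experiments.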
# [5] = cited from earlier work
# [6] = molecular target: T1, 11β-HSD2; test: 11β-HSD2 activity in lysates of HEK-293 cells stably expressing human 11β-HSD2; format: biochemical
# Method in brief: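 Reactions were stopped with excess unlabeled cortisone/cortisol, giving about 20–25% conversion. Products were separated by TLC (chloroform:methanol 9:1) and counted by scintillation. Activity was normalized to vehicle; mean ± SD, ≥3 independent experiments.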
# [7] = molecular target: human 11β-HSD1 (Homo sapiens, UniProt P28845); format: biochemical; details: HEK-293 lysates, recombinant human enzyme
# Sequence of human 11β-HSD1 (P28845 whole entry): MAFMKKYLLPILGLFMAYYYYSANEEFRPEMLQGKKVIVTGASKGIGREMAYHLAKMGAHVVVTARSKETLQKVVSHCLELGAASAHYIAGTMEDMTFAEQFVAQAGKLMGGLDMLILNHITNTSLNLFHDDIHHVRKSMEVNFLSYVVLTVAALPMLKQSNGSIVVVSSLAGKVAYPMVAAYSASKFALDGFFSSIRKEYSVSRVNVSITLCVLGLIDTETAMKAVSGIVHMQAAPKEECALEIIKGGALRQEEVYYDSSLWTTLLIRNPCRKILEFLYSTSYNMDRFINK
# Method in brief: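 Lysates of HEK-293 cells stably co-expressing human 11β-HSD1 and H6PDH (HHH7 clone) were incubated 10 min at 37°C with 200 nM radiolabeled cortisone, 500 μM NADPH and test compound or DMSO vehicle (max 0.1%). Reactions were stopped with excess unlabeled cortisone/cortisol, giving about 20–25% conversion. Steroids were separated by TLC (chloroform:methanol 9:1) and counted by scintillation. Activity was normalized to vehicle; mean ± SD, ≥3 independent experiments. IC50 was skipped when residual activity at 20 μM exceeded 40%.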
# [8] = molecular target: T3, human 17β-HSD2 (Homo sapiens, UniProt P37059); test: 17β-HSD2 activity in lysates of transiently transfected HEK-293 cells; format: biochemical; details: HEK-293 lysates, 200 nM estradiol; data not shown
# T3 sequence (P37059 1-387): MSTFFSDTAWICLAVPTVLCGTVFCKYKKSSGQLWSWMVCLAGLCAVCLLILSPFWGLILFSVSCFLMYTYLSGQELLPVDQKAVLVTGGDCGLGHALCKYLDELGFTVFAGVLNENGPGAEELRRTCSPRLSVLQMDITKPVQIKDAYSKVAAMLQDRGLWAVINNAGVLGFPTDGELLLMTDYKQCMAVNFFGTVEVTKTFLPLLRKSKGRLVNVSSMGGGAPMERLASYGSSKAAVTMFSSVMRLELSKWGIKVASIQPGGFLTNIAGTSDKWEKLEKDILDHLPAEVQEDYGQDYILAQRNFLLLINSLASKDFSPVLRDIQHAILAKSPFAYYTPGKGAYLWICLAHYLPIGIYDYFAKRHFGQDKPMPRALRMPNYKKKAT
# Method in brief: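 Lysates of HEK-293 cells transiently expressing human 17β-HSD2 were incubated for 10 min at 37°C with 200 nM estradiol (containing 50 nCi [2,4,6,7-3H]-estradiol), 500 μM NAD+ and test compound or DMSO vehicle. Steroids were separated by TLC, with conversion quantified by scintillation counting. Results were normalized to the vehicle control. Data are mean ± SD from at least three independent experiments.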
# [9] = molecular target: T1, 11β-HSD2; format: biochemical; details: preincubation 0, 5, 20 min at 4°C or 10 min followed by dilution
# Method in brief: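 Lysates of HEK-293 cells expressing human 11β-HSD2 were preincubated with test compound for 0, 5 or 20 min at 4°C before activity measurement. Alternatively, lysates were preincubated 10 min with compound, then diluted 1:2 or 1:4 before measuring 11β-HSD2 activity (radiolabeled cortisol, NAD+, TLC/scintillation). Data were normalized to DMSO control; mean ± SD, ≥3 independent experiments.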
structure (smiles),measurement,setting,value
CCC(C)n1ncn(-c2ccc(N3CCN(c4ccc(OCC5COC(Cn6cncn6)(c6ccc(Cl)cc6Cl)O5)cc4)CC3)cc2)c1=O (stereo not drawn) [itraconazole],IC50,[1],1.19 ± 0.24 µM
same,IC50,[2],1.07 ± 0.29 µM
same,rate of malformations compared to the control,[3],no difference
same,inhibition of 17β-HSD1 activity,[4],None of the compounds inhibited 17β-HSD1 or 17β-HSD2 activity
same,concentration in fat tissue relative to plasma,[5]; fat tissue,approximately 17 fold
same,duration of treatment needed to reach plasma steady-state levels,[5]; human plasma,15 days
same,"concentration in lung, liver, muscle and kidney relative to plasma","[5]; lung, liver, muscle and kidney",2-3 fold
same,IC50,[6],0.139 ± 0.014 µM
same,IC25 for 11β-HSD2,[6]; as determined in HEK-293 cell lysates,0.078 µM
same,activity against 11β-HSD1 (in words),[7],inactivity towards 11β-HSD1
same,inhibition of 17β-HSD2 activity,[8],None of the compounds inhibited 17β-HSD1 or 17β-HSD2 activity
same,irreversible 11β-HSD2 inhibition,[9],excluded
